OX1R antag-1 – OX1R (human) antagonism | AID 485270 | inhibition, % at 6.6 µM | OX1R-expressing cells, FRET antagonist read-out | O43613 | 330,000 compounds, 1.8% hits; in the data active = inhibition mostly above about 38%, no sharp cut-off; inactive = mostly below about 40%;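 note: 0% = agonist challenge alone and 100% = reference antagonist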
GalR3 antagonist – blocks the human galanin receptor 3; O60755; inhibition, % at 3 µM; HEK293 GalR3-CNG cAMP membrane potential fluorescence; galR3 body fused to GalR1 C-terminus; 360,000 compounds, 0.44% hits;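 active = inhibition above the screen-wide average plus 3 SD, cut at about 13% in these data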;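 note: forskolin and galanin both at EC90 stimulate the cells; cAMP rise reported by CNG channel membrane potential dye signal; 0% = forskolin plus galanin with DMSO and 100% = forskolin alone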
CHO parental Ca – counter-screen: ATP calcium response change in parental CHO cells | parental CHO-K1, ATP-induced calcium, Fluo-8 fluorescence | inhibition, % at 5.6 µM | 330,000 compounds, 0.63% hits | AID 463079;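 active = inhibition above that plate's mean sample inhibition plus 3 SD, cut at about 26% in these data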;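 note: 0% = ATP-challenged DMSO wells and 100% = DMSO wells without ATP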
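Test system: parental CHO cells; detection: calcium-sensitive Fluo-8 fluorescence; evaluation: percent inhibition of calcium signal; also added: ATP as calcium-mobilizing challenge; repeats: one well per compound; control set: ATP-challenged DMSO wells low, unchallenged DMSO wells high; compound: single nominal dose of 5.6 µM per compound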
TAAR1 agonist – agonists of human TAAR1 | Q96RJ0 | CHO RD-HGA16 TAAR1, Fluo-8 calcium fluorescence; vehicle wells 0%, saturating PEA agonist 100% | activation, % at 3 µM | 360,000 compounds, 0.99% hits;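 active = activation above the mean activation of all test compounds in the run plus 3 SD, cut at about 38% in these data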
Target sequence (Q96RJ0 whole entry, looked up): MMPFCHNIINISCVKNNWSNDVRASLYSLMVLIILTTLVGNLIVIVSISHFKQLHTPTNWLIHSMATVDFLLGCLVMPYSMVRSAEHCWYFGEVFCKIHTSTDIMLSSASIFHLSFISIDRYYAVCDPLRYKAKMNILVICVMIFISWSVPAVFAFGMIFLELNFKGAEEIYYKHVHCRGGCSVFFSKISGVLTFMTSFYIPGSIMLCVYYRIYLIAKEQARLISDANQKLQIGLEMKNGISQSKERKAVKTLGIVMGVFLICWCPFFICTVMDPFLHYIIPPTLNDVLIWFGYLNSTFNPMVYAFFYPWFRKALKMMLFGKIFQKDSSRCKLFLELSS
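Test system: RD-HGA16 (CHO) cells co-expressing Gα16 and hTAAR1 | Doses: Single dose, 3 µM | Schedule: 17-24 h seeding, 75 min 37 °C dye, 30 min RT | Evaluation: % activation from peak over basal fluorescence ratio, DMSO-to-PEA scaled | Technique: Kinetic Fluo-8 calcium fluorescence | Benchmarks: Low control DMSO, high control PEA (EC100)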
OX1R antag-2 – human HCRTR1 antagonism; O43613; CHO/OX1R cells, Fluo-8 calcium fluorescence, orexin A; inhibition, % at 5 µM; 330,000 compounds, 0.43% hits; AID 434989;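 active = inhibition above its plate's threshold, mean inhibition of all tested compounds on the plate plus 3 SD, cut at about 37% in these data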;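 note: 0% = orexin A challenge wells and 100% = SB-334867-A antagonist wells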
TAAR1 antagonist – antagonists of human TAAR1; inhibition, % at 3 µM; 360,000 compounds, 1.5% hits; Q96RJ0; CHO RD-HGA16 TAAR1, Fluo-8 calcium fluorescence, antagonist; AID 624466;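 active = inhibition above a per-plate cutoff, the mean inhibition of test compounds on that plate plus 3 SD, cut at about 49% in these data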;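 note: 0% = DMSO plus EC80 beta-PEA response and 100% = DMSO alone without agonist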
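Assay system: CHO-derived RD-HGA16 cells stably expressing human TAAR1 plus Gα16. Timing: 140 s kinetic read after compound, 140 s after agonist. Technique: kinetic Fluo-8 calcium fluorescence measurement. Measure: % inhibition of agonist calcium response.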
* = called active by the depositor; . = no result given. Rows were chosen to be rich in hits. Some 4.2% of all compounds tested hit in one or more screens of this group.

SMILES	OX1R antag-1	GalR3 antagonist	CHO parental Ca	TAAR1 agonist	OX1R antag-2	TAAR1 antagonist
c1ccc2c(c1)oc1c(Nc3ccc(CN4CCOCC4)cc3)ncnc12	26	-3	-11	5	-5	31
O=C(Nc1ncccn1)c1ccc([N+](=O)[O-])o1	41*	-7	-14	8	1	0
O=C(CN1C(=O)/C(=C/c2ccccc2Cl)SC1=S)NC1C=CS(=O)(=O)C1 (stereo unspecified)	13	-7	0	-1	-20	-3
Cc1cccc(-c2cc(=O)c(C(=O)O)cn2-c2ccc(F)cc2F)c1	58*	-7	-1	0	5	-10
COc1ccc(-c2nc(CS(=O)CC(=O)N3CCCC3)c(C)o2)cc1 (stereo unspecified)	9	.	7	0	-23	-15
COC(=O)c1ccc(CN2C(=O)C(C)N(C(=O)c3c(F)cccc3F)c3ccccc32)cc1 (stereo unspecified)	5	-4	-13	42*	-29	83*
CCN(CC)S(=O)(=O)c1ccc(NC(=O)Nc2cccc(C(F)(F)F)c2)cc1	12	1	35*	27	6	9
O=C(CN1CCCCC1)Nc1nnc(-c2ccc([N+](=O)[O-])cc2)s1	58*	-2	-3	26	-8	-8
Cc1cc2nn(-c3cccc4ccccc34)nc2cc1NC(=O)c1cccs1	57*	-6	-7	1	-1	15
COCCN(CC(=O)Nc1cccc(C)c1C)C(=O)c1cc(-c2cccs2)nn1-c1ccccc1	25	-2	-12	18	-14	51*
CN(Cc1cccnc1)Cc1cn(C)nc1-c1cccc(Cl)c1	-1	-4	-5	0	-21	-4
CCOC(=O)N/N=C1\CC(C)CC(C)(C)C1 (stereo unspecified)	12	-4	-2	0	-4	-8
COCCNS(=O)(=O)c1ccc2c(c1)C(=O)c1cc(S(=O)(=O)NCCOC)ccc1-2	66*	-3	2	4	-3	2
Cn1c(=O)c2c(nc(NCc3ccc4c(c3)OCO4)n2Cc2ccc(F)cc2)n(C)c1=O	13	0	22*	18	-33	-1
Cc1c(N2C(=O)/C(=C\c3ccc(N(C)C)cc3)N(C)C2=S)c(=O)n(-c2ccccc2)n1C	64*	-3	19	4	24	3
COc1ccc(NS(=O)(=O)c2ccc(N)c(C(=O)O)c2)cc1	12	-3	-7	15	-13	-19
C/C(=N/NC(=O)c1ccncc1)c1ccc(NC(=O)c2ccccc2)cc1	.	-13	.	3	.	19
COc1ccc(NC(=O)C2CCCN2S(=O)(=O)c2ccc3c(c2)CCC(=O)N3)c(OC)c1 (stereo unspecified)	21	8	-15	2	-22	-23
CCOC(=O)NC1c2ccccc2Oc2ccccc21	4	-4	70*	-1	-4	-28
CSc1cccc(NC(=O)CN(C)S(=O)(=O)c2ccc(C)cc2)c1	78*	1	30	6	51*	12
O=C1C(F)=CC(COC(c2ccccc2)(c2ccccc2)c2ccccc2)OC1n1cc(F)c(=O)[nH]c1=O (stereo unspecified)	.	0	.	9	.	54*
Cc1ccc(-c2csc(N3CCC(NS(=O)(=O)c4ccc5c(c4)OCCO5)CC3)n2)cc1	36	-6	55*	6	51*	27
Cc1cc(C)cc(N/C(N)=N/c2nc(C)cc(C)n2)c1	9	-2	1	39*	20	24
CCOC(=O)c1csc(-c2ccc(OC)c(OC)c2)n1	17	3	-5	1	-23	-5
O=S(=O)(c1cc(F)ccc1F)N1CCN(c2ncnc3ccccc23)CC1	26	-1	49*	11	45*	37
Cc1ccccc1OCC1CN(CN2CCOCC2)C(=O)O1 (stereo unspecified)	6	-1	-5	3	-2	-6
CN(C)c1ccc(/C=C/c2ccc3c4ccccc4ccc3[n+]2-c2ccccc2)cc1	.	18*	.	10	.	22
CNc1csc(C)c(C)c1=O	6	-3	13	1	-11	-9
C=CCN1N=C(c2ccc(NC(=O)c3ccccc3)cc2)CSC1=O	9	5	47*	13	-9	10

Screening results from PubChem BioAssay.
